Source: ChEMBL document CHEMBL2331324, “Synthesis and biological evaluation of guanidino analogues of roscovitine” (Eur J Med Chem, 2013)

Legend:
[1] = molecular target: Serine/threonine-protein kinase PAK 6 (Homo sapiens) (UniProt Q9NQU5); assay: Inhibition of recombinant PAK6 (unknown origin) assessed as residual activity using [gamma-33P]ATP as substrate at 1 uM
How it was run: (§1)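 Selectivity panel run under previously published conditions. Screened at 1 μM in duplicate. Reactions started with [γ-33P]ATP (800 cpm/pmol) at 5, 20 or 50 μM, chosen to be at or below each enzyme's ATP Km. Stopped with phosphoric acid, spotted onto P81 filters. Result expressed as residual kinase activity.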

[2] = molecular target: Ribosomal protein S6 kinase alpha-1 (Homo sapiens) (UniProt Q15418); assay: Inhibition of recombinant RSK1 (unknown origin) assessed as residual activity using [gamma-33P]ATP as substrate at 1 uM
How it was run: (§2)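 Kinase panel screen with each compound at 1 µM, in duplicate. Reactions were started with [γ-33P]ATP (800 cpm/pmol) at 5, 20 or 50 µM, chosen per enzyme to be at or below its ATP Km. Reactions were stopped with phosphoric acid and spotted onto P81 filters. Results are given as residual kinase activity.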

[3] = molecular target: Dual specificity protein kinase TTK (Homo sapiens) (UniProt P33981); assay: Inhibition of recombinant TTK (unknown origin) assessed as residual activity using [gamma-33P]ATP as substrate at 1 uM; how it was run: as §2
[4] = molecular target: Serine/threonine-protein kinase TBK1 (Homo sapiens) (UniProt Q9UHD2); assay: Inhibition of recombinant TBK1 (unknown origin) assessed as residual activity using [gamma-33P]ATP as substrate at 1 uM; how it was run: as §2
[5] = molecular target: Insulin-like growth factor 1 receptor (Homo sapiens) (UniProt P08069); assay: Inhibition of recombinant IGF-1R (unknown origin) assessed as residual activity using [gamma-33P]ATP as substrate at 1 uM
How it was run: (§3)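 Recombinant kinase panel screened at 1 µM in duplicate. Reactions started with [γ-33P]ATP (800 cpm/pmol) at 5, 20 or 50 µM, chosen to sit at or below each enzyme's ATP Km. Stopped with phosphoric acid and spotted onto P81 filters. Result given as residual kinase activity.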

[6] = molecular target: Cyclin-dependent kinase 2/cyclin E1 (Homo sapiens, UniProt P24941); assay: Inhibition of recombinant CDK2/cyclin E (unknown origin) using histone H1 as substrate in presence of [gamma-33P]ATP; type: protein-complex assay
[7] = molecular target: Protein-tyrosine kinase 6 (Homo sapiens) (UniProt Q13882); assay: Inhibition of recombinant BRK (unknown origin) assessed as residual activity using [gamma-33P]ATP as substrate at 1 uM; how it was run: as §3
[8] = molecular target: Cyclin-dependent kinase 1/cyclin B1 (Homo sapiens, UniProt P06493); assay: Inhibition of recombinant CDK1/cyclin B (unknown origin) using histone H1 as substrate in presence of [gamma-33P]ATP; type: protein-complex assay
[9] = molecular target: Tyrosine-protein kinase JAK2 (Homo sapiens) (UniProt O60674); assay: Inhibition of recombinant JAK2 (unknown origin) assessed as residual activity using [gamma-33P]ATP as substrate at 1 uM; how it was run: as §3
[10] = molecular target: MAP/microtubule affinity-regulating kinase 4 (Homo sapiens) (UniProt Q96L34); assay: Inhibition of recombinant MARK4 (unknown origin) assessed as residual activity using [gamma-33P]ATP as substrate at 1 uM; how it was run: as §1
[11] = molecular target: Mitogen-activated protein kinase 15 (Homo sapiens) (UniProt Q8TD08); assay: Inhibition of recombinant ERK8 (unknown origin) assessed as residual activity using [gamma-33P]ATP as substrate at 1 uM; how it was run: as §3
[12] = molecular target: Serine/threonine-protein kinase Chk2 (Homo sapiens) (UniProt O96017); assay: Inhibition of recombinant CHK2 (unknown origin) assessed as residual activity using [gamma-33P]ATP as substrate at 1 uM; how it was run: as §3
MCF7 = assay: Cell cycle arrest in human MCF7 cells assessed as accumulation of cells in G2+M phase at 100 uM after 24 hrs by propidium iodide staining based flow cytometry relative to untreated control; type: functional
How it was run: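 Flow cytometry on MCF7 cells given 100 µM for 24 h. About one million cells fixed in 90% methanol and rehydrated. DNA stained with propidium iodide, read at 488/575 nm (ex/em). The value is the G2+M fraction of treated cells divided by the G2+M fraction of untreated control cells.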

[13] = molecular target: Ephrin type-A receptor 2 (Homo sapiens) (UniProt P29317); assay: Inhibition of recombinant EPH-A2 (unknown origin) assessed as residual activity using [gamma-33P]ATP as substrate at 1 uM; how it was run: as §3
[14] = molecular target: Mitogen-activated protein kinase kinase kinase kinase 2 (Homo sapiens) (UniProt Q12851); assay: Inhibition of recombinant GCK (unknown origin) assessed as residual activity using [gamma-33P]ATP as substrate at 1 uM; how it was run: as §3
[15] = molecular target: Tyrosine-protein kinase ABL1 (Homo sapiens) (UniProt P00519); assay: Inhibition of recombinant ABL (unknown origin) assessed as residual activity using [gamma-33P]ATP as substrate at 1 uM; how it was run: as §3
[16] = molecular target: Calcium/calmodulin-dependent protein kinase kinase 2 (Homo sapiens) (UniProt Q96RR4); assay: Inhibition of recombinant CAMKKbeta (unknown origin) assessed as residual activity using [gamma-33P]ATP as substrate at 1 uM; how it was run: as §3
[17] = molecular target: Eukaryotic translation initiation factor 2-alpha kinase 3 (Homo sapiens) (UniProt Q9NZJ5); assay: Inhibition of recombinant EIF2AK3 (unknown origin) assessed as residual activity using [gamma-33P]ATP as substrate at 1 uM; how it was run: as §3
[18] = molecular target: RAC-beta serine/threonine-protein kinase (Homo sapiens) (UniProt P31751); assay: Inhibition of recombinant PKB beta (unknown origin) assessed as residual activity using [gamma-33P]ATP as substrate at 1 uM; how it was run: as §1
[19] = molecular target: MAP kinase-activated protein kinase 3 (Homo sapiens) (UniProt Q16644); assay: Inhibition of recombinant MAPKAPK3 (unknown origin) assessed as residual activity using [gamma-33P]ATP as substrate at 1 uM; how it was run: as §1
[20] = molecular target: Serine/threonine-protein kinase PLK1 (Homo sapiens) (UniProt P53350); assay: Inhibition of recombinant PLK1 (unknown origin) assessed as residual activity using [gamma-33P]ATP as substrate at 1 uM; how it was run: as §1
[21] = molecular target: Insulin receptor (Homo sapiens) (UniProt P06213); assay: Inhibition of recombinant IR (unknown origin) assessed as residual activity using [gamma-33P]ATP as substrate at 1 uM; how it was run: as §3
[22] = molecular target: Serine/threonine-protein kinase PAK 5 (Homo sapiens) (UniProt Q9P286); assay: Inhibition of recombinant PAK5 (unknown origin) assessed as residual activity using [gamma-33P]ATP as substrate at 1 uM
[23] = molecular target: Serine/threonine-protein kinase 3 (Homo sapiens) (UniProt Q13188); assay: Inhibition of recombinant MST2 (unknown origin) assessed as residual activity using [gamma-33P]ATP as substrate at 1 uM; how it was run: as §1
[24] = molecular target: Mitogen-activated protein kinase 13 (Homo sapiens) (UniProt O15264); assay: Inhibition of recombinant p38 MAPKdelta (unknown origin) assessed as residual activity using [gamma-33P]ATP as substrate at 1 uM; how it was run: as §2
[25] = molecular target: Serine/threonine-protein kinase STK11 (Homo sapiens) (UniProt Q15831); assay: Inhibition of recombinant LKB1 (unknown origin) assessed as residual activity using [gamma-33P]ATP as substrate at 1 uM; how it was run: as §1
Chain of Serine/threonine-protein kinase STK11 (Homo sapiens) (Q15831 whole entry): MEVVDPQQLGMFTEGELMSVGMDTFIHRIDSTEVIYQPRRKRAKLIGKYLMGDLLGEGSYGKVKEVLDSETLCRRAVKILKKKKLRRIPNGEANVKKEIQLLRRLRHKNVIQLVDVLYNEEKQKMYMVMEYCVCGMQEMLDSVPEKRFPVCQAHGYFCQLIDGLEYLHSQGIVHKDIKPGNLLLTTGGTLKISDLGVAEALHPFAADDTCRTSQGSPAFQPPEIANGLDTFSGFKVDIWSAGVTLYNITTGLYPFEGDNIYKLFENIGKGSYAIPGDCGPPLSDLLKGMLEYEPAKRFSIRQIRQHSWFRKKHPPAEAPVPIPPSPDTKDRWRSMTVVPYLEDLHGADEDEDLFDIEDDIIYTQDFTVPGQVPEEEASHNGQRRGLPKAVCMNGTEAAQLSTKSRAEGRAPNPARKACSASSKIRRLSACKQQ

Chain of Serine/threonine-protein kinase TBK1 (Homo sapiens) (Q9UHD2 whole entry): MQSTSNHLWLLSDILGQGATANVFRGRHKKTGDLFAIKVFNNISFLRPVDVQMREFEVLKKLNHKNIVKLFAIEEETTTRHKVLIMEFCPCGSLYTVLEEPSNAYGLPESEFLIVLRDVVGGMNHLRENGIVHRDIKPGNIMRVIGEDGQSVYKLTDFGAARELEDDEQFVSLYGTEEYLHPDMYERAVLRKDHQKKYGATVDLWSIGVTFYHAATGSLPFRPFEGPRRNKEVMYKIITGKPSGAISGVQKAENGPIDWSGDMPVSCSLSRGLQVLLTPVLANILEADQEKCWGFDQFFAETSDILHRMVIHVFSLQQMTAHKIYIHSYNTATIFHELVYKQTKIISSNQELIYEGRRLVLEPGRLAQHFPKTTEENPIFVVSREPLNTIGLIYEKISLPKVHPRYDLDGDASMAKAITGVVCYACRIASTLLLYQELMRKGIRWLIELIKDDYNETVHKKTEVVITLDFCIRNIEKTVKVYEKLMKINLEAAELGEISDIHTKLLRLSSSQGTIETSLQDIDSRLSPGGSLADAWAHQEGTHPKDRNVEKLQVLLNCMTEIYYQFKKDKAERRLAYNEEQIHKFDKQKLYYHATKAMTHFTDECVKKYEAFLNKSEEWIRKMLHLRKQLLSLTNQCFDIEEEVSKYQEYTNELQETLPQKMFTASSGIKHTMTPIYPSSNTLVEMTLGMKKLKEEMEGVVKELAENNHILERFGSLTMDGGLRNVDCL
Chain of Tyrosine-protein kinase JAK2 (Homo sapiens) (O60674 whole entry): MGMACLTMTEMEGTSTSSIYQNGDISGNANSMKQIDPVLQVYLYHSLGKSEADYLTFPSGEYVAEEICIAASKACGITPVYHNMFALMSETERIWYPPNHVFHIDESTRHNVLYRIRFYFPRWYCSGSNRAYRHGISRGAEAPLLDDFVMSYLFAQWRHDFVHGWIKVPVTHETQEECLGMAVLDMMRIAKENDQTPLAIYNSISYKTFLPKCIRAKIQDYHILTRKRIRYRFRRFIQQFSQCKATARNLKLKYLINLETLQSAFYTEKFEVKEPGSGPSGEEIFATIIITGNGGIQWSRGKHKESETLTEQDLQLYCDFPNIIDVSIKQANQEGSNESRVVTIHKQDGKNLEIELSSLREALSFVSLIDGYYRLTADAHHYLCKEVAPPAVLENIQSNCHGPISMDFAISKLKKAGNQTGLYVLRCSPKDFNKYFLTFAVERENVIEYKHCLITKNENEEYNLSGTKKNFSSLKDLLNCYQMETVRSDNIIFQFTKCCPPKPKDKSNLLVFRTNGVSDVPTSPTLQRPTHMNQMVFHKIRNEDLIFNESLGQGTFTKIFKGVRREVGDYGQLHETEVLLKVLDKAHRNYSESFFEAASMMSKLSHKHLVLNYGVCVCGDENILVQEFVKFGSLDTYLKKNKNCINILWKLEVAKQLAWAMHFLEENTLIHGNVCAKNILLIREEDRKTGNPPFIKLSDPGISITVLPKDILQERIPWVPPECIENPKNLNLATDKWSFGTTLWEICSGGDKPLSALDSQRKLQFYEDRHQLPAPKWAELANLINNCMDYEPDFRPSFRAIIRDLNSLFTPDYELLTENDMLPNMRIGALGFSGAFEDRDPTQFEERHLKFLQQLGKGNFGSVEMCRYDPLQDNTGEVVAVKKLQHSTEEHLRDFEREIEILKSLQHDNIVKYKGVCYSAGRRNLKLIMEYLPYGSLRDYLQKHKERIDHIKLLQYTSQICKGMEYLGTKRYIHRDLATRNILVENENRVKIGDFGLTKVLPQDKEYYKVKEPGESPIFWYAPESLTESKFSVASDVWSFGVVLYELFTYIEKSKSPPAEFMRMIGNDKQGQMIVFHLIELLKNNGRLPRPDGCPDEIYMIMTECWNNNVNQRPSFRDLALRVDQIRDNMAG
Chain of Serine/threonine-protein kinase Chk2 (Homo sapiens) (O96017 whole entry): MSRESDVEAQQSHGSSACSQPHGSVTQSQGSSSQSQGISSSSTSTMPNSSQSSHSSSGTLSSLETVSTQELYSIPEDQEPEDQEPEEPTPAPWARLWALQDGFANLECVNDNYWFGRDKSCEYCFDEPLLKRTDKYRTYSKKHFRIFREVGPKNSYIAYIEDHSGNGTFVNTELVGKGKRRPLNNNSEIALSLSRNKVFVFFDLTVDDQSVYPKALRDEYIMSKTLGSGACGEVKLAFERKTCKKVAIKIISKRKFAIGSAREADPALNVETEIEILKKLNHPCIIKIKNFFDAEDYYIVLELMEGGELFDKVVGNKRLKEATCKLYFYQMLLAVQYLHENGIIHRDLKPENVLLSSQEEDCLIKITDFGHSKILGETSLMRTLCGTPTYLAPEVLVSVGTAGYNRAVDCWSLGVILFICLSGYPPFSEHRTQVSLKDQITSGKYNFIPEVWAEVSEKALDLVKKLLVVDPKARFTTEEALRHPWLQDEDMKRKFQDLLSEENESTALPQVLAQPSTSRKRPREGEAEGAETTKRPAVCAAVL
Chain of Cyclin-dependent kinase 1/cyclin B1 (P06493 whole entry): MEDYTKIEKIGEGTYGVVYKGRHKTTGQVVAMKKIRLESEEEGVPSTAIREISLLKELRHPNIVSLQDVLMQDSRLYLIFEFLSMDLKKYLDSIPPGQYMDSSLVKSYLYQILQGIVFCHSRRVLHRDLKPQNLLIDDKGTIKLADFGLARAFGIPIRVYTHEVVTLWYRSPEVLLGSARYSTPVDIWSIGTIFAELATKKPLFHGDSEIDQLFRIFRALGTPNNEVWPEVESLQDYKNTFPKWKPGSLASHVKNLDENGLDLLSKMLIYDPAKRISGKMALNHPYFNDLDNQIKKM
Chain of Cyclin-dependent kinase 1/cyclin B1 (P14635 whole entry, further chain): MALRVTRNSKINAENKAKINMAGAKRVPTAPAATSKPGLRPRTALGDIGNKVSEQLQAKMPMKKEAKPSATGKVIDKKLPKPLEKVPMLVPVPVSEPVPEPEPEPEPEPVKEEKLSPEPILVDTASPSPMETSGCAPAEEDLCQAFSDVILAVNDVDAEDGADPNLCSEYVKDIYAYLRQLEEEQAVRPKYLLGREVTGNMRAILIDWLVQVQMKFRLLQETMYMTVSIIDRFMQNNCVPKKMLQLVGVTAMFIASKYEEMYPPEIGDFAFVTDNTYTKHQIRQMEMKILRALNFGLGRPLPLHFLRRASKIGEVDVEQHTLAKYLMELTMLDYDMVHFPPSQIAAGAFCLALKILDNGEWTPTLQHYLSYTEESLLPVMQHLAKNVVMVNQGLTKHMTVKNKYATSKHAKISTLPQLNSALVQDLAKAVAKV
Chain of Ribosomal protein S6 kinase alpha-1 (Homo sapiens) (Q15418 whole entry): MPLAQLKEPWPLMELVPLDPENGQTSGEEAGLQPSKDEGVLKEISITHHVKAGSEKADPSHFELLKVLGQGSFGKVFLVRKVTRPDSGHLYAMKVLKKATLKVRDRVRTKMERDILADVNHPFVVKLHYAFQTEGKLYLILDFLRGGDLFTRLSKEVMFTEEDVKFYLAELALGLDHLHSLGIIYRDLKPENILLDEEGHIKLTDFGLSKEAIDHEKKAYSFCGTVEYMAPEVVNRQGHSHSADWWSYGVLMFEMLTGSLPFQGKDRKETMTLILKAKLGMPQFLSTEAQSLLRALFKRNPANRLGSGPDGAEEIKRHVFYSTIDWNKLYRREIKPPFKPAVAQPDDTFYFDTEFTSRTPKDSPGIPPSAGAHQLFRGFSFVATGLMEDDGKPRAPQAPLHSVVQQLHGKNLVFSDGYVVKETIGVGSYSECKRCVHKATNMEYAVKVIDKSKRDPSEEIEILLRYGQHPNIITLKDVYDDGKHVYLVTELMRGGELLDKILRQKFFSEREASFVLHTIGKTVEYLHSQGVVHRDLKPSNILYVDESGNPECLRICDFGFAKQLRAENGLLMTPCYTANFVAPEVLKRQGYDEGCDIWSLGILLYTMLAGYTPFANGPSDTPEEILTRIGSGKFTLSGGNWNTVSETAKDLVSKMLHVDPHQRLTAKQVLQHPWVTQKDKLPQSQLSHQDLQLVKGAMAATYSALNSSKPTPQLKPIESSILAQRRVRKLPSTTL
Chain of Serine/threonine-protein kinase PLK1 (Homo sapiens) (P53350 whole entry): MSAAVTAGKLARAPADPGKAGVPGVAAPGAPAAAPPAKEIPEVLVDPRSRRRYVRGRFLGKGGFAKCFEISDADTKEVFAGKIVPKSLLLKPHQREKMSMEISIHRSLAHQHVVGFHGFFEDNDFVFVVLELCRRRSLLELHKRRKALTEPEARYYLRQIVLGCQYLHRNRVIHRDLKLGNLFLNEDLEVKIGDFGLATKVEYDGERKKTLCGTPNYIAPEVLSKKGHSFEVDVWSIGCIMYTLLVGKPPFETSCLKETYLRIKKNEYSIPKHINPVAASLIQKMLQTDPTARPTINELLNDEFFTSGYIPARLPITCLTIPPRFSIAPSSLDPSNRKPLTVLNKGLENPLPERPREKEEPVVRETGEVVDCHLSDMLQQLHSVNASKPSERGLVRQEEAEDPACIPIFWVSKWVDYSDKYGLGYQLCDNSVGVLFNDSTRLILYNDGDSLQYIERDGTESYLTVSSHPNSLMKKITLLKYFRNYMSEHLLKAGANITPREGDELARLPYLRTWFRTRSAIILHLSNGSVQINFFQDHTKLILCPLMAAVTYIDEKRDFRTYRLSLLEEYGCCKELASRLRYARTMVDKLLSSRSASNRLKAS

| Activity [1] [%] | Activity [2] [%] | Activity [3] [%] | Activity [4] [%] | Activity [5] [%] | IC50 [6] [nM] | Activity [7] [%] | IC50 [8] [nM] | Activity [9] [%] | Activity [10] [%] | Activity [12] [%] | Activity [13] [%] | Activity [14] [%] | Activity [15] [%] | Activity [16] [%] | Activity [17] [%] | Activity [18] [%] | Activity [19] [%] | Structure (SMILES) | Activity [11] [%] | Ratio (MCF7) | also measured |
| --- | --- | --- | --- | --- | --- | --- | --- | --- | --- | --- | --- | --- | --- | --- | --- | --- | --- | --- | --- | --- | --- |
| 26 | 18 | 40 | 92 | 10 | 140 | 50 | 2100 | 16 | 38 | 59 | 22 | 15 | 5 | 17 | 17 | 111 | 80 | CC[C@H](CO)Nc1nc(NC(=N)N)c2ncn(C(C)C)c2n1 | 16 | 1.8 | Activity [20]: 108%; Activity [21]: 5%; Activity [22]: 18%; Activity [23]: 35%; Activity [24]: 37%; Activity [25]: 13% |
| 17 | 12 | 32 | 90 | 5 | 37 | 44 | 900 | 16 | 29 | 42 | 17 | 10 | 6 | 13 | 11 | 103 | 78 | CC[C@@H](CO)Nc1nc(NC(=N)N)c2ncn(C(C)C)c2n1 | 18 | 1.6 | Activity [20]: 108%; Activity [21]: 3%; Activity [22]: 15%; Activity [23]: 43%; Activity [24]: 23%; Activity [25]: 16% |
